Where only a bound is given, the exact number is not on record here.

For one data set, the system named is Hepatitis C virus. Put plainly: Antiviral activity against HCV infected in human HuH7 cells by cell-based subgenomic replicon assay. It is filed as functional, organism-based, Hepacivirus hominis, Huh-7. An outline of the steps:
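HCV subgenomic replicon assay in HUH-7 cells, run in 10% fetal cow serum. Cytotoxicity was read in parallel as the prodrug concentration reducing cell viability by 50%.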

Data set [1] is described as follows: Metabolic stability in sc dosed hamster liver assessed as formation of 2'-C-methylcytidine triphosphate ((2R,3R,4R,5R)-5-(4-amino-2-oxopyrimidin-1(2H)-yl)-3,4-dihydroxy-4-methyltetrahydrofuran-2-yl)methyl tetrahydrogen triphosphate at 1.5 umol after 6 hrs. The data set is classed as ADME, organism-based. The following applies: cricetinae, in vivo. An outline of the steps:
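Hamsters received a single subcutaneous dose of compound formulated in PEG. Liver was collected at 6 h and intracellular 2'-C-methylcytidine triphosphate quantified as nmol/g tissue (LLOQ 0.2 nmol/g).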

The nature of data set [2]: Cytotoxicity against human HuH7 cells assessed as cell viability. It is filed as cell-based, Huh-7. The method, boiled down:
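Cytotoxicity measured in HUH-7 cells carrying the HCV subgenomic replicon. The value is the prodrug concentration that reduces cell viability by 50%.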

Data set [3] can be described thus: Metabolic stability in po dosed hamster liver assessed as 2'-C-methylcytidine triphosphate ((2R,3R,4R,5R)-5-(4-amino-2-oxopyrimidin-1(2H)-yl)-3,4-dihydroxy-4-methyltetrahydrofuran-2-yl)methyl tetrahydrogen triphosphate level at 30.3 umol. The data set is classed as ADME, organism-based. The following applies: cricetinae, in vivo.
A further data set relates to Plasma. The experiment in a line: Stability in human plasma assessed as 2'-C-methylcytidine triphosphate ((2R,3R,4R,5R)-5-(4-amino-2-oxopyrimidin-1(2H)-yl)-3,4-dihydroxy-4-methyltetrahydrofuran-2-yl)methyl tetrahydrogen triphosphate level. It is filed as ADME, cell-free. The method, boiled down: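 Prodrug stability was measured in human plasma and scored as the fraction of dose remaining over time: stable; 80% of dose left after 2 h; 30% left after 1 h; 0% left after 18 min.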

`CCCCOC(=O)[C@H](C)NP1(=O)OC[C@H]2O[C@@H](n3ccc(N)nc3=O)[C@](C)(O)[C@@H]2O1` (stereo in doubt; 10 S.E.) showed an EC50 in the data set on Hepatitis C virus (Hepatitis C virus, Huh-7) of 15 µM.

For `C[C@H](NP1(=O)OC[C@H]2O[C@@H](n3ccc(N)nc3=O)[C@](C)(O)[C@@H]2O1)C(=O)OC1CCCCCC1` (stereo partly specified), in data set [1], the Activity was 10.3 nmol/g. Further, the half-maximal effective concentration (EC50) with Hepatitis C virus (Hepatitis C virus, Huh-7) was over 10 µM.

Consider `COCCCOC(=O)[C@H](C)NP1(=O)OC[C@H]2O[C@@H](n3ccc(N)nc3=O)[C@](C)(O)[C@@H]2O1` (stereo in doubt; 16 S.E.), for which the response with Hepatitis C virus (Hepatitis C virus, Huh-7) was half-maximal at 28 µM (EC50).

`CCCC(CCC)COC(=O)[C@H](C)NP1(=O)OC[C@H]2O[C@@H](n3ccc(N)nc3=O)[C@](C)(O)[C@@H]2O1` (stereo in doubt; 20 S.E.) had an EC50 in the data set on Hepatitis C virus (Hepatitis C virus, Huh-7) of 14 µM.

As to `COCCCOC(=O)[C@H](C)NP1(=O)OC[C@H]2O[C@@H](n3ccc(N)nc3=O)[C@](C)(O)[C@@H]2O1` (stereo in doubt; 16 F.E.), the EC50 in the data set on Hepatitis C virus (huh-7) is over 20 µM.

Compound `CCOC(=O)[C@H](CC(C)C)NP1(=O)OC[C@H]2O[C@@H](n3ccc(N)nc3=O)[C@](C)(O)[C@@H]2O1` (stereo partly specified) came in with an EC50 in the data set with Hepatitis C virus (Hepatitis C virus, Huh-7) of over 50 µM.

With `C[C@H](NP1(=O)OC[C@H]2O[C@@H](n3ccc(N)nc3=O)[C@](C)(O)[C@@H]2O1)C(=O)OC1CCCCC1` (stereo in doubt; 14 F.E.), the EC50 in the data set on Hepatitis C virus (Hepatitis C virus, Huh-7) is over 20 µM.

Consider `C[C@H](NP1(=O)OC[C@H]2O[C@@H](n3ccc(N)nc3=O)[C@](C)(O)[C@@H]2O1)C(=O)OC1CCCC1` (mixture of isomers), for which the EC50 in the data set on Hepatitis C virus (Hepatitis C virus, Huh-7) is over 20 µM.

On to `CC(C)[C@H](N)C(=O)O[C@@H]1[C@@H](CO)O[C@@H](n2ccc(N)nc2=O)[C@]1(C)O` [VALOPICITABINE], for which the CC50 in data set [2] was over 100 µM. Also, in data set [1], the Activity is under 0.2 nmol/g. In the data set on Hepatitis C virus (Hepatitis C virus, Huh-7), this compound returned an EC50 of 7.6 µM.

Take `CCC(CC)COC(=O)[C@H](C)NP1(=O)OC[C@H]2O[C@@H](n3ccc(N)nc3=O)[C@](C)(O)[C@@H]2O1` (stereo partly specified): the Activity in data set [1] was 8.9 nmol/g. Further, the EC50 in the data set on Hepatitis C virus (Hepatitis C virus, Huh-7) was over 20 µM.

Consider `CCCCCCOCCOC(=O)[C@H](C)NP1(=O)OC[C@H]2O[C@@H](n3ccc(N)nc3=O)[C@](C)(O)[C@@H]2O1` (stereo partly specified), for which the Activity in data set [1] stood at 2.6 nmol/g. For the same compound, the midpoint of the response with Hepatitis C virus (Hepatitis C virus, Huh-7), the EC50, lay at 14 µM.

In the data set on Hepatitis C virus (Hepatitis C virus, Huh-7), `CCC[C@H](NP1(=O)OC[C@H]2O[C@@H](n3ccc(N)nc3=O)[C@](C)(O)[C@@H]2O1)C(=O)OCC` (mixture of isomers) had an EC50 of over 20 µM.

As for `CCOC(=O)[C@H](C)N[P@@]1(=O)OC[C@H]2O[C@@H](n3ccc(N)nc3=O)[C@](C)(O)[C@@H]2O1`, the CC50 in data set [2] is over 100 µM. Moreover, the EC50 with Hepatitis C virus (Hepatitis C virus, Huh-7) was over 20 µM.

`CCCCCCCOC(=O)[C@H](C)NP1(=O)OC[C@H]2O[C@@H](n3ccc(N)nc3=O)[C@](C)(O)[C@@H]2O1` (stereo in doubt; 12 S.E.): the Activity in data set [1] stood at 5.9 nmol/g. It took 10.5 µM to reach a half-maximal effect in the data set with Hepatitis C virus (Hepatitis C virus, Huh-7) (EC50).

In the data set on Hepatitis C virus (Hepatitis C virus, Huh-7), `CC(C)CCOC(=O)[C@H](C)NP1(=O)OC[C@H]2O[C@@H](n3ccc(N)nc3=O)[C@](C)(O)[C@@H]2O1` (stereo in doubt) had a 50% effective concentration (EC50) of over 20 µM.

In the data set with Hepatitis C virus (huh-7), `CCCCOC(=O)[C@H](C)NP1(=O)OC[C@H]2O[C@@H](n3ccc(N)nc3=O)[C@](C)(O)[C@@H]2O1` (stereo in doubt; 10 F.E.) displayed an EC50 of over 20 µM.

In turn, `CCCC(CCC)COC(=O)[C@H](C)NP1(=O)OC[C@H]2O[C@@H](n3ccc(N)nc3=O)[C@](C)(O)[C@@H]2O1` (stereo in doubt; 20 F.E.) had an EC50 with Hepatitis C virus (huh-7) of over 20 µM.

For `CCOC(=O)[C@H](C)N[P@]1(=O)OC[C@H]2O[C@@H](n3ccc(N)nc3=O)[C@](C)(O)[C@@H]2O1`, in data set [2], the CC50 was over 100 µM. The response in the data set with Hepatitis C virus (Hepatitis C virus, Huh-7) was half-maximal at 4 µM (EC50).

Compound `C[C@H](NP1(=O)OC[C@H]2O[C@@H](n3ccc(N)nc3=O)[C@](C)(O)[C@@H]2O1)C(=O)OC(C)(C)C` (stereo partly specified) gave an EC50 in the data set with Hepatitis C virus (Hepatitis C virus, Huh-7) of over 20 µM.

In turn, `CCCCCCCOC(=O)[C@H](C)NP1(=O)OC[C@H]2O[C@@H](n3ccc(N)nc3=O)[C@](C)(O)[C@@H]2O1` (stereo in doubt; 12 F.E.) showed an EC50 in the data set with Hepatitis C virus (huh-7) of 15 µM.

For the compound `CCOC(=O)[C@H](CC)NP1(=O)OC[C@H]2O[C@@H](n3ccc(N)nc3=O)[C@](C)(O)[C@@H]2O1` (stereo partly specified), the Activity in data set [3] is under 0.2 nmol/g. In the data set on Plasma, the Stability entry is reported as “Stable”. For the same compound, the EC50 with Hepatitis C virus (Hepatitis C virus, Huh-7) turned out to be 5.6 µM.

Values taken from ChEMBL document CHEMBL1153624, “Cyclic phosphoramidates as prodrugs of 2'-C-methylcytidine” (Eur J Med Chem, 2009).
